The results in this text go back to ChEMBL document CHEMBL1944636, “Inhibition of hepatitis C virus NS5B polymerase by S-trityl-L-cysteine derivatives” (Eur J Med Chem, 2012).

Molecules are shown by their SMILES. Activity calls are given as the source filed them. The calls are words filed in the database; no cut-off is given here.

Data set [1] relates to Hepatitis C virus. As to the kind of experiment: Inhibition of HCV genotype 1b recombinant N-His-tagged NS5B Cdelta21 polymerase expressed in Escherichia coli DH5alpha using [alpha-32P]UTP at 100 uM after 60 mins by liquid scintillation counting. On the set-up: species or system Hepatitis C virus subtype 1b. Conditions: for inhibition at 100 µM: DH5-alpha, 1 h. An outline of the steps: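 Primer-dependent elongation with 100 ng NS5BCΔ21 in 20 mM Tris-HCl pH 7.0, 100 mM NaCl, 100 mM Na-glutamate, 1 mM MnCl₂, 0.25 μM polyrA/U₁₂, 20 μM UTP plus [α-³²P]UTP. Compound at 100 μM, 60 min at 30 °C. TCA/pyrophosphate stop, GF-B filter capture, scintillation counting. Percent of DMSO control, at least two independent measurements in duplicate.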

Data set [2] relates to Hepatitis C virus. As to the kind of experiment: Inhibition of HCV genotype 1b recombinant N-His-tagged NS5B Cdelta21 polymerase expressed in Escherichia coli DH5alpha using [alpha-32P]UTP after 60 mins by liquid scintillation counting. Conditions: DH5-alpha, 1 h. The arrangement: species or system Hepatitis C virus subtype 1b. An outline of the steps:
(§1)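 NS5BCΔ21 (genotype 1b, N-His, from E. coli DH5α, Ni-NTA purified), 100 ng, elongates polyrA/U₁₂ with 20 μM UTP/[α-³²P]UTP and 1 mM MnCl₂ at pH 7.0, 60 min at 30 °C. Counted on filters by scintillation. IC50 from nonlinear fits of 8–12 concentrations in duplicate, two independent experiments.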

Data set [3] in a line: Inhibition of HCV NS5B polymerase. The arrangement: species or system Hepacivirus hominis. The gist of the method: as §1
Data set [4] concerns Hepatitis C virus. Briefly: Antiviral activity against HCV genotype 1b infected in human HuH7/Rep-Feo1b cells assessed as inhibition of viral replication at 100 uM after 42 hrs by luciferase reporter gene assay. The data set is classed as functional, Hepacivirus hominis. The settings on record: Huh-7, 42 h. The gist of the method: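 Huh7/Rep-Feo1b replicon cells (DMEM, 10% FCS, 0.5 mg/mL G418, 37 °C, 5% CO2) seeded at 1 × 10⁴/well and exposed to 100 μM compound or DMSO for 42 h, 1.0% DMSO final. Replication was read as firefly luciferase signal relative to DMSO controls. Mean of three independent experiments in duplicate.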

Data set [5] in a line: Cytotoxicity against hamster BHK cells assessed as cell viability at 100 uM after 42 hrs by luciferase reporter gene assay. The data set is classed as cell-based, Mesocricetus auratus. The settings on record: read-out: Activity. The gist of the method:
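BHK-NS5B-FRLuc reporter cells (DMEM, 10% FBS, 1 mg/mL G418, 10 μg/mL blasticidin) were plated at 1 × 10⁴/well with 100 μM compound or 1% DMSO for 42 h. Viability was taken as firefly luciferase level versus DMSO controls using Dual-Glo read-out. Three independent experiments in duplicate.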

A short description of data set [6]: Cytotoxicity against human HuH7 cells assessed as cell viability at 100 uM after 42 hrs by MTS assay. The data set is classed as cell-based, Huh-7. Conditions: read-out: Activity. The gist of the method: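 Viability of Huh7/Rep-Feo1b replicon cells was measured by colorimetric MTS read-out after 42 h with 100 μM compound. Cells were seeded at 1 × 10⁴/well, DMSO was 1.0% final, and culture was at 37 °C, 5% CO2. Values relative to DMSO controls, three independent experiments in duplicate.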

Data set [7] has as its system Hepatitis C virus. Briefly: Inhibition of HCV genotype 1b NS5B polymerase expressed in BHK cells at 100 uM after 42 hrs by luciferase reporter gene assay. On the set-up: species or system Hepatitis C virus subtype 1b. The gist of the method: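 Intracellular NS5B RdRp activity was read in BHK-NS5B-FRLuc reporter cells, 1 × 10⁴/well, treated 42 h with 100 μM compound or 1% DMSO at 37 °C, 5% CO2. Dual-Glo luciferase read-out; inhibition is percent reduction of Renilla-to-firefly luminescence ratio against DMSO controls. Three independent experiments in duplicate.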

Consider `CCC(C)C(SC[C@H](N)C(=O)O)(c1ccccc1)c1ccccc1` (stereo partly drawn), for which, in data set [1], the inhibition at 100 µM was found to be 34%.
The same measure, in the same setting: to `CCCCc1ccc(C(SC(C)(C)[C@H](N)C(=O)O)(c2ccccc2)c2ccccc2)cc1` belongs 22%.
Still for that read-out and setting: next, `N[C@@H](CSC(c1ccccc1)(c1ccccc1)c1ccc(Cl)cc1)C(=O)O`: 28.3%; `CCCOc1ccc(C(SC[C@H](N)C(=O)O)(c2ccccc2)c2ccccc2)cc1`: 14%.
Still for that read-out and setting: next, `CCCc1ccc(C(SCCN)(c2ccccc2)c2ccccc2)cc1`: 27.4%; `NCCSC(c1ccccc1)(c1ccccc1)c1ccc(I)cc1`: 36.7%; `Cc1ccc(C(SC[C@H](N)C(=O)O)(c2ccccc2)c2ccccc2)cc1`: 23.1%.
`Cc1ccc(C(SCCN)(c2ccccc2)c2ccccc2)cc1`: the inhibition at 100 µM in data set [1] is 31.7%.
With `N[C@@H](CSC(c1ccccc1)(c1ccccc1)c1cccs1)C(=O)O`, the inhibition at 100 µM in data set [1] worked out at 23.4%.
For `N[C@@H](CSC(c1ccccc1)(c1ccccc1)c1ccc(C2CCCCC2)cc1)C(=O)O`, the inhibition at 100 µM in data set [1] was determined as 20.5%.
Take `CCCCc1ccc(C(SC[C@H](N)C(=O)O)(c2ccccc2)c2ccccc2)cc1`: the inhibition at 100 µM in data set [1] was 60%. Besides, the IC50 in data set [2] turned out to be 39.7 µM.
In data set [3], `N[C@@H](CSC1(c2ccc(Cl)cc2)c2ccccc2-c2ccccc21)C(=O)O` displayed a pIC50 of 4.33.
With `CCc1ccc(C(SC[C@H](N)C(=O)O)(c2ccccc2)c2ccccc2)cc1`, the inhibition at 100 µM in data set [1] worked out at 36.8%.
The same measure, in the same setting: next, `N[C@@H](CSC(c1ccccc1)(c1ccccc1)c1ccc(-c2ccccc2)cc1)C(=O)O`: 22.4%; `CC(C)c1ccc(C(SC[C@H](N)C(=O)O)(c2ccccc2)c2ccccc2)cc1`: 31.2%; `N[C@@H](CSC(c1ccccc1)(c1ccccc1)c1ccc2ccccc2c1)C(=O)O`: 14.7%.
As to `CC(C)(SC(c1ccccc1)(c1ccccc1)c1ccccc1)[C@@H](N)C(=O)O`, the inhibition at 100 µM in data set [4] turned out to be 89.5%; in data set [1], 82.8%; in data set [7], 85.4%. Further, the viability at 42 h, 100 µM in data set [5] came out at 100%; in data set [6], 72.6%. In data set [2], the IC50 was 22.3 µM.
As for `N[C@@H](CSC(c1ccccc1)(c1ccccc1)c1ccc(C(=O)O)cc1)C(=O)O`, the inhibition at 100 µM in data set [1] stood at 30.9%.
For `CSc1ccc(C(SCCN)(c2ccccc2)c2ccccc2)cc1`, in data set [1], the inhibition at 100 µM came out at 24%.
For the compound `CN(C)[C@@H](CSC(c1ccccc1)(c1ccccc1)c1ccccc1)C(=O)O`, in data set [1], the inhibition at 100 µM came out at 17.2%.
For `N[C@@H](CSC(c1ccccc1)(c1ccccc1)c1ccccc1)C(=O)O` [S-TRITYL-L-CYSTEINE], the inhibition at 100 µM in data set [1] came out at 12.6%.
On to `CCc1ccc(C(SCCN)(c2ccccc2)c2ccccc2)cc1`, for which the inhibition at 100 µM in data set [1] was 28.7%.
Turning to `CC(C)C(SC[C@H](N)C(=O)O)(c1ccccc1)c1ccccc1`, the inhibition at 100 µM in data set [1] turned out to be 22.5%.
For `CSc1ccc(C(SC[C@H](N)C(=O)O)(c2ccccc2)c2ccccc2)cc1`, in data set [1], the inhibition at 100 µM was 44.3%.
`NCCSC(c1ccccc1)(c1ccccc1)c1ccc2ccccc2c1`: the inhibition at 100 µM in data set [1] is 33.3%.
Same read-out and setting: next, `CCCc1ccc(C(SC[C@H](N)C(=O)O)(c2ccccc2)c2ccccc2)cc1`: 36.9%; `CCCCCCc1ccc(C(SC[C@H](N)C(=O)O)(c2ccccc2)c2ccccc2)cc1`: 16.1%; `N[C@H](CSC(c1ccccc1)(c1ccccc1)c1ccccc1)C(=O)O`: 17%.
The same measure, in the same setting: next, `N[C@@H](CSC(c1ccccc1)(c1ccccc1)c1ccc(Br)cc1)C(=O)O`: 20.2%.
As to `CCCOc1ccc(C(SC(C)(C)[C@H](N)C(=O)O)(c2ccccc2)c2ccccc2)cc1`, the inhibition entry in data set [1] (Hepatitis C virus subtype 1b) is “inactive”.
Turning to `CC(C)(SC(c1ccccc1)(c1ccccc1)c1ccccc1)[C@H](N)C(=O)O`, the inhibition at 100 µM in data set [4] amounted to 91.2%; in data set [1] it was 76.7%; in data set [7], 84.3%. Besides, the viability at 42 h, 100 µM came out at 100% in data set [5] and 74.1% in data set [6]. Also, in data set [2], the IC50 was 24.6 µM.
Consider `CC(C)(C)c1ccc(C(SC[C@H](N)C(=O)O)(c2ccccc2)c2ccccc2)cc1`, for which the inhibition at 100 µM in data set [1] is 22.6%.
For the compound `CCC(CC)C(SC[C@H](N)C(=O)O)(c1ccccc1)c1ccccc1`, the inhibition at 100 µM in data set [1] turned out to be 33.1%.
On to `CCCCCc1ccc(C(SC[C@H](N)C(=O)O)(c2ccccc2)c2ccccc2)cc1`, for which the inhibition at 100 µM in data set [1] amounted to 28.3%.
For the compound `N[C@@H](CSC(c1ccccc1)(c1ccccc1)c1ccc(C(F)(F)F)cc1)C(=O)O`, the inhibition at 100 µM in data set [1] came to 43.5%.
In the case of `NCCSC(c1ccccc1)(c1ccccc1)c1ccc(-c2ccccc2)cc1`, the inhibition at 100 µM in data set [1] stood at 36%.
As to `CCCC(SC[C@H](N)C(=O)O)(c1ccccc1)c1ccccc1`, the inhibition at 100 µM in data set [1] worked out at 19.1%.
